For five compounds, Fe removed and Ratio results are on record in ChEMBL document CHEMBL1122350, “Ferric ion sequestering agents. 11. Synthesis and kinetics of iron removal from transferrin of catechoyl derivatives of desferrioxamine B” (J Med Chem, 1983).

Molecules are shown by their SMILES.

In assay [1] the target is Serotransferrin (Homo sapiens) (UniProt P02787). As to the kind of experiment: Ability to remove iron from human iron transport protein transferrin, at a concentration of 0.1 mM, expressed as % iron removal in 30 minutes. The format is functional. An outline of the steps: (§1)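 Diferric transferrin was made from apotransferrin saturated with fresh Fe(NTA)2^3-, then gel-filtered in 0.1 M NaClO4/0.1 M Tris-HCl pH 7.4 (≥95% saturation by A280/A466 ≤24, A428/A466 = 0.85). The ligand was dissolved in 0.1 M Tris-HCl pH 7.4 with slight heating and mixed 1:1 with transferrin ([Fe2Tf] 2.9 × 10^-5 M) at 25.0 °C. Visible spectra were followed at 466 nm, and % iron removed was read at 30 min.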

Assay [2] in a line: Relative effectiveness at a concentration of 0.1 mM, on removal of Fe from transferrin as compared to Desferal. The format is functional. An outline of the steps:
(§2)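 Iron removal was measured spectrophotometrically from diferric transferrin (2.9 × 10^-5 M) in 0.1 M Tris-HCl pH 7.4 at 25.0 °C. A rough second-order rate constant k2 was taken as the % iron removed after 30 min divided by the initial ferric transferrin and ligand concentrations. The value is expressed as the ratio to the Desferal k2.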

A short description of assay [3]: Relative effectiveness at a concentration of 0.2mM, on removal of Fe from transferrin as compared to Desferal. The format is functional. An outline of the steps: as §2
Assay [4] concerns the target Serotransferrin (Homo sapiens) (UniProt P02787). As to the kind of experiment: Ability to remove iron from human iron transport protein transferrin, at a concentration of 1.2mM, expressed as % iron removal in 30 minutes. The format is functional. An outline of the steps: as §1
For assay [5] the target is unchanged. In words: Ability to remove iron from transferrin, at a concentration of 0.1 mM, expressed as % iron removal in 30 minutes. The format is functional. The settings on record: 0.2 mM; in the assay text read “0.2 mM” for “0.1 mM”. An outline of the steps: as §1
For assay [6] the target is unchanged. As to the kind of experiment: Ability to remove iron from human iron transport protein transferrin, at a concentration of 20 mM, expressed as % iron removal in 30 minutes. The format is functional.
Assay [7] in a line: Relative effectiveness at a concentration of 20 mM, on removal of Fe from transferrin as compared to Desferal. The format is functional.
The target in assay [8] is Serotransferrin (Homo sapiens) (UniProt P02787). In words: Ability to remove iron from human iron transport protein transferrin, at a concentration of 0.2 mM, expressed as % iron removal in 30 minutes. The assay is classed as functional. An outline of the steps:
as §1

Assay [9] shares this target. The settings on record: 500 mM.
For assay [10] the target is unchanged. As to the kind of experiment: Ability to remove iron from transferrin, at a concentration of 0.2 mM, expressed as % iron removal in 30 minutes. The format is functional. An outline of the steps: as §1

Sequence of Serotransferrin (Homo sapiens) (P02787 whole entry): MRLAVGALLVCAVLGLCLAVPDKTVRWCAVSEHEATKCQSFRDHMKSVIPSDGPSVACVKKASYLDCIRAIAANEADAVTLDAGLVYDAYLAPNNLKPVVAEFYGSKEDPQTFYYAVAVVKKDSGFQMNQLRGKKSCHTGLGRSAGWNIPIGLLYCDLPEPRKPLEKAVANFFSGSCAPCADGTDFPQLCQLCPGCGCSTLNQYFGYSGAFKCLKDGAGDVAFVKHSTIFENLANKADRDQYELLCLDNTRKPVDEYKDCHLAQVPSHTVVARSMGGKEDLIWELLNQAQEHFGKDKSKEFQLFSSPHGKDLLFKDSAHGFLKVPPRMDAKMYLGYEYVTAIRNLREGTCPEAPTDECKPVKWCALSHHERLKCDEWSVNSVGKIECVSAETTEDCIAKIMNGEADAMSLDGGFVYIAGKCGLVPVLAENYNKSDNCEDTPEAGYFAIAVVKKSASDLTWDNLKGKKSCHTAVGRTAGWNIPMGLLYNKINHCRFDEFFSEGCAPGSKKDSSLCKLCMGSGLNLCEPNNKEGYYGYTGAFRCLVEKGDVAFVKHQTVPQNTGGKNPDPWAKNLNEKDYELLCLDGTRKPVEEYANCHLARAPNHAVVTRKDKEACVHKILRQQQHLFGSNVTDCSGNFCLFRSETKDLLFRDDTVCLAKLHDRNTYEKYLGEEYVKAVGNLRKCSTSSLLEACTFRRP

Consider `CC(=O)N(O)CCCCCNC(=O)CCC(=O)N(O)CCCCCNC(=O)CCC(=O)N(O)CCCCCNC(=O)c1cccc(O)c1O`, for which the Fe removed in assay [1] was 2%. In assay [2], the Ratio came to 180.

In the case of `CC(=O)N(O)CCCCCNC(=O)CCC(=O)N(O)CCCCCNC(=O)CCC(=O)N(O)CCCCCNC(=O)c1ccc(C(=O)O)c(O)c1O`, the Ratio in [3] is 130. Besides, the Fe removed was determined as 18% in assay [4] and 3% in assay [5].

Take `CC(=O)N(O)CCCCCNC(=O)CCC(=O)N(O)CCCCCNC(=O)CCC(=O)N(O)CCCCCN`: the Fe removed in [6] came to 5%. Besides, the Ratio in [7] was found to be 1.

Consider `O=C(N[C@H]1COC(=O)[C@@H](NC(=O)c2cccc(O)c2O)COC(=O)[C@@H](NC(=O)c2cccc(O)c2O)COC1=O)c1cccc(O)c1O`, for which the Ratio in assay [3] stood at 120. In addition, the Fe removed in assay [8] turned out to be 6%.

In the case of `O=C(O)CN(CCN(CC(=O)O)CC(=O)O)CC(=O)O`, the Fe removed in assay [9] turned out to be 37%; in [10] it was 0%.
